The source of these data is PMC4502742 (Autophagy, 2015).

Non-standard residues stand in square brackets, D forms with d. No end group written: not given here. pS = N[C@@H](COP(=O)(O)O)C(=O)O

In series [1] the test system is chaperone-mediated autophagy (CMA) in NIH3T3 cells. Kind of series: CMA activity, KFERQ-PA-mCherry1 reporter. The note with it: NIH3T3, serum-free medium, 10 and 30 μM peptide, 12 h; N > 50 cells; Fig. 4. In kind it is cell-based, mouse. Put shortly: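 NIH3T3 cells stably expressing the photoactivable KFERQ-PA-mCherry1 reporter were photoactivated, then kept in serum-free medium to maximally activate CMA, with or without 10 or 30 μM test peptide for 12 h. Scrambled and unphosphorylated peptides served as controls. Nuclei were stained with DAPI. Fluorescent puncta per cell were counted in at least 50 cells. Results are mean + SEM; Student t test.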

In series [2] the test system is B cells from MRL/lpr mice. The experiment in a line: Internalization and colocalization in purified B cells, confocal microscopy. In kind it is cell-based, mouse. The following applies: PBS-2% FCS.
For series [3], the system named is chaperone-mediated autophagy (CMA) in NIH3T3 cells. Kind of series: CMA activity, KFERQ-PS-Dendra reporter, high-content microscopy. In kind it is cell-based, mouse. The note with it: 6 P140 concentrations, serum, starvation, paraquat 50 μM, > 700 cells, compared to an inactive P140 analog, Fig. S9.
Series [4] has as its system CTSD. Kind of series: CTSD protein in purified B cells of treated mice, western immunoblotting. In kind it is in vivo. The note with it: MRL/lpr mice, 100 μg P140/mouse/injection once or 6 times at daily intervals; Fig. 5F. Put shortly:
(§1)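 MRL/lpr mice (10–13 wk old, 3 per group) received 100 μg test peptide per injection. Dosing was either once, with cells taken 5 d later, or 6 times at daily intervals, with cells taken 1 d after the last injection. Purified B cells were immunoblotted and band intensity was expressed relative to β-ACTA. Ratios were normalized to untreated MRL/lpr mice and given as mean of 3 mice + SD; at least 2 independent experiments.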
On the technique in general: Immunoblotting shows a protein as a band on a membrane.

Series [5] addresses HSPA8 (Bos taurus, UniProt P19120). Kind of series: HSPA8 ATPase activity. In kind it is biochemical. The note with it: HSPA8 500 nM without HSP40; 100 μM ATP; 3 h at 37°C; luminescence; 3 independent experiments; Fig. 1D.
A short description of series [6]: Stability in matrices of isolated lysosomes. In kind it is in vitro ADME. The note with it: pH 4.2, 5.3, 7.2. Put shortly:
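Peptide stability was tested in artificial lysosomal fluid at pH 4.2, 5.3 and 7.2. The fluid was supplemented with CTSD plus CTSL or with matrix extracted from isolated lysosomes. Samples were analysed by analytical RP-HPLC at 220 nm using water + 0.1% TFA and acetonitrile + 0.08% TFA eluents. Degradation was judged from the remaining intact-peptide peak area at several time intervals.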

Series [7] concerns lupus patients. The note with it: phase II clinical trials; cited from earlier work.
Series [8] concerns CTSD/cathepsin D and CTSL/cathepsin L. Kind of series: Stability in artificial lysosomal fluid. In kind it is in vitro ADME.
The subject of series [9] is HSPA8/HSC70/HSP73 chaperone. The note with it: cited from earlier work.
Series [10] relates to LAMP2A. The experiment in a line: Lamp2a mRNA in purified B cells, qRT-PCR. In kind it is in vivo, mouse. The following applies: B cells of MRL/lpr mice; Fig. S13. In general terms: In qPCR the cycle at which signal appears reflects the starting amount.
The test system of series [11] is MRL/lpr mice splenocytes. Kind of series: Intracellular localization in splenocytes after iv administration. In kind it is in vivo, mouse. The note with it: 1 h after iv administration; Fig. S5. The procedure, abridged:
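MRL/lpr mice (10–12 wk old) received 100 μg Alexa Fluor 488-labeled peptide intravenously. Splenocytes taken 1 h after injection were incubated for 30 min at 37°C in complete RPMI with 100 nM LysoTracker Red DND-99 or 500 nM MitoTracker Deep Red FM. After washing in the same medium, they were imaged immediately by confocal microscopy.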

The subject of series [12] is LAMP1. Kind of series: LAMP1 protein in purified B cells of treated mice, western immunoblotting. In kind it is in vivo. The note with it: MRL/lpr mice, 100 μg P140/mouse/injection once or 6 times at daily intervals; Fig. 5F. Put shortly: as §1
Series [13] deals with major histocompatibility complex class II (MHCII) molecules. The following applies: cited from earlier work.
The subject of series [14] is MRL/lpr lupus-prone mice. The note with it: cited from earlier work.
Series [15] concerns lysosomes isolated from mouse liver. Kind of series: CMA in vitro: GAPDH binding and uptake by isolated lysosomes. In kind it is biochemical.
The target in series [16] is HSPA8 N-terminal fragment 1-386 (nucleotide binding domain) (human, UniProt P11142 1-386). The experiment in a line: ELISA. (ELISA stands for enzyme-linked immunosorbent assay.)
[17] abbreviates: administered intravenously to MRL/lpr mice.

HSPA8, sequence (P19120 whole entry): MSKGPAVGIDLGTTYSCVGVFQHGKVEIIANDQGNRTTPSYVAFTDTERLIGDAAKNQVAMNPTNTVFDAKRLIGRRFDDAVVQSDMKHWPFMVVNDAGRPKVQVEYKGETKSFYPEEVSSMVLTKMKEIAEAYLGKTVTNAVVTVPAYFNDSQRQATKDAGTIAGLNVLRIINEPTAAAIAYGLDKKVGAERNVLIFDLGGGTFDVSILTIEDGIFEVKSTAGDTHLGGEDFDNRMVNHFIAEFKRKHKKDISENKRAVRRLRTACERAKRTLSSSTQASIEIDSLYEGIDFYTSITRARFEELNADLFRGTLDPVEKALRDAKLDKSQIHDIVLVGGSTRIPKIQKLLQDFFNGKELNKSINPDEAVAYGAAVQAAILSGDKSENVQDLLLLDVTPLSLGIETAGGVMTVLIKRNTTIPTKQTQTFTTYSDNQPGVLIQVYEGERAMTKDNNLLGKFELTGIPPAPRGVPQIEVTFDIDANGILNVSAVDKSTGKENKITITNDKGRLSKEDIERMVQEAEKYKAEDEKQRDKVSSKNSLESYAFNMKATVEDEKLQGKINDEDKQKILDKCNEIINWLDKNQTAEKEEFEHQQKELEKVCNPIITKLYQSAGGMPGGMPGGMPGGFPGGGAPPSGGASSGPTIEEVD
HSPA8 N-terminal fragment 1-386 (nucleotide binding domain), sequence (P11142 1-386): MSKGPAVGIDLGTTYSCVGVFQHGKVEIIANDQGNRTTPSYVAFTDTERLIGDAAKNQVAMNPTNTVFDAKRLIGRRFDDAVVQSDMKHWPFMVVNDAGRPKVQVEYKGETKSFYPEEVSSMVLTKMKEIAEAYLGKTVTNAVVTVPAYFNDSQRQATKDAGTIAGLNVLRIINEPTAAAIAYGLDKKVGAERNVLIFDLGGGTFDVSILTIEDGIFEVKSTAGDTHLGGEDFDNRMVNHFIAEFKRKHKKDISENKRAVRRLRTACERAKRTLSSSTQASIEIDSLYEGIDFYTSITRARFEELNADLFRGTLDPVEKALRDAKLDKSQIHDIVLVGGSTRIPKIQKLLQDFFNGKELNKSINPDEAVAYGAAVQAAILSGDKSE

Consider “131–151: unphosphorylated (nonprotective) peptide 131–151 of SNRNP70/U1–70K (RIHMVYSKRSGKPRGYAFIEY; UniProt P08621 131-151, looked up, fragment) [reference compound]”, for which, in [1], the “CMA activity, average number of fluorescent puncta per cell” value is “did not observe any changes in CMA activity”. Further, the “colocalization with early endosomal marker EEA1, ex vivo” value in [2] (10 μM Alexa Fluor 488-labeled peptide, 15 min at 37°C, Fig. 3B, S6B, C) is listed as “colocalization with EEA1 was hardly seen”.

Take RIHMVYSKRpSGKPRGYAFIEY [P140]: the “CMA activity, average number of puncta per cell” value in series [3] is “significantly diminish CMA activity in a peptide concentration-dependent manner”. For the same molecule, in [1], the “CMA activity, average number of fluorescent puncta per cell” value is reported as “clearly diminished the average number of puncta per cell in a dose-dependent manner”. Moreover, the “CTSD expression in purified B cells” value in [4] is given as “highly significant reduction”. The “endogenous HSPA8 ATPase activity” value in series [5] is “effectively increase both the endogenous and HSP40-stimulated ATPase activities of HSPA8 in a peptide dose-dependent manner”. Also, in [6], the “stability over pH in CMA+ lysosomal extracts” value is given as “remains stable on a large range of pH”. The “protective effect in lupus patients” value in [7] is listed as “displays protective properties”. For the same molecule, in series [8] (ALF, pH 4.2, 37°C, LC-MS, Fig. S8), the “time for which the phosphoryl moiety was preserved” value is reported as “about 2 h”. In series [8] (pH 5.3 and 7.2 compared to 4.2, medium not given), the “dependence of stability on pH” value is “more stable at higher pH (5.3 and 7.2 compared to 4.2)”. For the same molecule, the “binding to HSPA8” value in series [9] is “readily binds to HSPA8”. Further, the “Lamp2a mRNA level” value in series [10] was “lack of change at the mRNA level”. Moreover, the “localization by LysoTracker Red / MitoTracker Deep Red counterstaining” value in series [11] is listed as “accumulated into lysosomes”. Also, the “entry pathway into B lymphocytes” value in [2] (B lymphocytes from 12-wk-old MRL/lpr mice, Alexa Fluor 488-labeled peptide 10 μM, 30 min at 37°C, confocal, Fig. 2A) was “endocytosed by a clathrin-dependent mechanism”. For the same molecule, the “LAMP1 expression in purified B cells” value in series [12] is recorded as “A similar trend was observed for LAMP1 expression”. The “binding to MHCII molecules” value in series [13] is “binds both the HSPA8/HSC70/HSP73 chaperone and major histocompatibility complex class II (MHCII) molecules”. The “protective effect in lupus-prone mice” value in series [14] (MRL/lpr mice) is reported as “displays protective properties”. Moreover, in [14] (MRL/lpr mice, earlier work), the MHCII expression entry is reported as “decreases MHCII overexpression”; the “signs of systemic autoimmunity (proteinuria, vasculitis, dermatitis, anti-DNA antibody production)” value is “attenuates biological and clinical signs of systemic autoimmunity”. In [14] (setting [17]), the HSPA8 expression entry was “decreases the HSPA8 overexpression observed in this murine strain”; the “autophagy markers SQSTM1/p62 and LC3-II” value was “increases the accumulation of the autophagy markers SQSTM1/p62 (sequestosome 1) and LC3-II”. For the same molecule, in series [15] (as above with exogenous HSPA8 in the incubation media, Fig. S10B), the “GAPDH associated with lysosomes, exogenous HSPA8 added” value is recorded as “not even when exogenous HSPA8 was added”. In addition, in series [15] (difference of GAPDH with and without protease inhibitors, Fig. S10C, D), the “uptake of GAPDH by lysosomes” value is on record as “did not significantly modify binding or uptake of GAPDH by CMA”. In addition, the “GAPDH associated with lysosomes” value in series [15] (lysosomes 75 μg protein pretreated with protease inhibitors, GAPDH 25 μg, 20 min at 37°C, pH 7.3, increasing peptide concentrations, immunoblot, Fig. S10A) is “did not modify the amount of GAPDH recovered in lysosomes”. Further, the “binding of GAPDH to lysosomes” value in series [15] (lysosomes without protease inhibitors, Fig. S10C, D) is given as “did not significantly modify binding or uptake of GAPDH by CMA”.

In the case of RIHMVYSKR[pS]GKPRGYAFIEY [P140 peptide (SNRNP70/U1-70K 131-151, phosphoserine 140)], the binding result in series [16] is “binds”.
